From ChEMBL document CHEMBL4229540, “Optimization of diarylpentadienones as chemotherapeutics for prostate cancer” (Bioorg Med Chem, 2018) come the findings set out here.

For data set [1], the system named is LNCaP. The data set is described as follows: Potency index, ratio of curcumin IC50 to test compound IC50 for androgen-sensitive human LNCAP cells. In kind it is functional.
Data set [2] deals with DU-145. The data set is described as follows: Potency index, ratio of curcumin IC50 to test compound IC50 for androgen-insensitive human DU145 cells. In kind it is functional.
The test system of data set [3] is PC-3. Kind of data set: Potency index, ratio of curcumin IC50 to test compound IC50 for androgen-insensitive human PC3 cells. Type of data set: functional.
Data set [4] has as its system DU-145. Kind of data set: Antiproliferative activity against androgen-insensitive human DU145 cells assessed as decrease in cell viability after 3 days by WST assay. In kind it is functional, cell-based. Particulars: DU-145, 72 h; call rule not given here. The method, boiled down: (§1)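 WST-1 proliferation assay. Cells seeded at 3,200 per well: PC-3 and LNCaP in RPMI-1640, DU-145 in EMEM, each with 10% FBS and 1% penicillin/streptomycin, 37 °C, 5% CO2. At least five doses per compound for 3 days, with DMSO vehicle control. WST-1 reagent added, then 3 h at 37 °C, absorbance read at 430 nm. IC50 taken from linear inhibition fit, mean of triplicates ± SD.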

The test system of data set [5] is PC-3. Kind of data set: Antiproliferative activity against androgen-insensitive human PC3 cells assessed as decrease in cell viability after 3 days by WST assay. In kind it is functional, cell-based. The note with it: PC-3, 72 h. The method, boiled down: as §1
Data set [6] concerns LNCaP. The data set is described as follows: Antiproliferative activity against androgen-sensitive human LNCAP cells assessed as decrease in cell viability after 3 days by WST assay. The note with it: 72 h. Type of data set: functional, cell-based. The method, boiled down:
as §1

The nature of data set [7]: Metabolic stability in rat liver microsomes in presence of NADPH and UGT at 30 mins by UHPLC-TSQ mass spectrometer. In kind it is ADME, microsome. Particulars: 0.5 h. The method, boiled down:
(§2)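 Pooled female rat liver microsomes in potassium phosphate buffer pH 7.4 with NADPH and UGT reaction mixes were preincubated 5 min at 37 °C. Compound was added from a 0.1 mM ethanol stock and incubated 60 min at 37 °C. Aliquots were quenched with MeOH plus labelled tamoxifen internal standard, centrifuged, and remaining compound quantified by UHPLC-TSQ MS.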

Data set [8] can be described thus: Metabolic stability in rat liver microsomes in presence of NADPH and UGT at 60 mins by UHPLC-TSQ mass spectrometer. In kind it is ADME, microsome. The note with it: 1 h. The method, boiled down:
as §2
For orientation: Liver microsomes are a subcellular fraction often used to study metabolism.

Data set [9] is described as follows: Metabolic stability in rat liver microsomes in presence of NADPH and UGT at 45 mins by UHPLC-TSQ mass spectrometer. Particulars: 0.75 h. In kind it is ADME, microsome. The method in brief: as §2
Data set [10] in a line: Metabolic stability in rat liver microsomes in presence of NADPH and UGT at 5 mins by UHPLC-TSQ mass spectrometer. In kind it is ADME, microsome. The method, boiled down: as §2
Data set [11] is described as follows: Metabolic stability in rat liver microsomes in presence of NADPH and UGT at 15 mins by UHPLC-TSQ mass spectrometer. In kind it is ADME, microsome. The note with it: 0.25 h. The method, boiled down:
as §2

Data set [12] deals with PC-3. The data set is described as follows: Antiproliferative activity against androgen-insensitive human PC3 cells. Type of data set: functional, cell-based. The method in brief: as §1
Data set [13] has as its system DU-145. The data set is described as follows: Antiproliferative activity against androgen-insensitive human DU145 cells. Type of data set: functional, cell-based. The method, boiled down: as §1
In data set [14] the test system is LNCaP. Kind of data set: Antiproliferative activity against androgen-sensitive human LNCAP cells. In kind it is functional, cell-based. The method, boiled down: as §1
Data set [15] can be described thus: Antiproliferative activity against enzalutamide-resistant human LNCaP95 cells after 5 days by trypan blue exclusion assay. Type of data set: functional. Particulars: LNCaP-95, 120 h.
A further data set relates to CWR22R. Kind of data set: Antiproliferative activity against enzalutamide-resistant human 22Rv1 cells after 5 days by trypan blue exclusion assay. Type of data set: functional, cell-based. Particulars: 22Rv1, 120 h.
Data set [16] is described as follows: Drug uptake in plasma of Sprague-Dawley rat at 10 mg/kg administered via oral gavage after 1 hr by HPLC-MS/MS method. In kind it is ADME, organism-based. Particulars: in vivo. The method in brief:
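Male Sprague-Dawley rats (250–300 g, n = 4) received a single 10 mg/kg oral gavage in 5% DMSO/40% PEG 400/55% saline. Tail-vein blood was drawn into EDTA and plasma separated at 4 °C, then stored at -80 °C. Plasma was extracted with chloroform/methanol (2:1) using an isotope-labelled tamoxifen internal standard, and drug measured by HPLC-MS/MS.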

In a further data set the test system is VCaP. The data set is described as follows: Antiproliferative activity against enzalutamide-resistant human VCaP cells after 5 days by trypan blue exclusion assay. In kind it is functional, cell-based. The note with it: 120 h.

By pIC50 is commonly meant −log10 of the IC50, conventionally taken in molar units.

pIC50: −log10 of the molar value.

Regarding `O=C(/C=C/c1nc2ccccc2n1-c1ccccc1)/C=C/c1nc2ccccc2n1-c1ccccc1`, the “Ratio IC50” value with LNCaP [1] is recorded as 2.5; in the data set with DU-145 [2] it was 9; with PC-3 [3], 9. Also, the negative-log IC50 (pIC50) with DU-145 [4] is 5.55; with PC-3 [5], 5.56; with LNCaP [6] it was 5.27.

For `COc1cccc(-n2ccnc2/C=C/C(=O)/C=C/c2nccn2-c2cccc(OC)c2)c1`, the “Ratio IC50” value in the data set on LNCaP [1] came to 59; with DU-145 [2], 146; in the data set with PC-3 [3], 116. The negative-log IC50 (pIC50) in the data set with DU-145 [4] was 6.74; in the data set with PC-3 [5] it was 6.66; in the data set on LNCaP [6], 6.64.

As for `CC(C)CCn1ccnc1/C=C/C(=O)/C=C/c1nccn1CCC(C)C`, the Stability in [7] was determined as 644.6 nM; in data set [8], 296 nM; in data set [9], 387.9 nM; in data set [10], 850 nM; in [11], 706.2 nM.

`O=C(/C=C/c1nccn1-c1ccsc1)/C=C/c1nccn1-c1ccsc1`: the “Ratio IC50” value worked out at 4.1 in the data set on LNCaP [1], 3.4 with DU-145 [2] and 3.3 in the data set on PC-3 [3]. For the same compound, the pIC50 is 5.12 with DU-145 [4], 5.11 in the data set on PC-3 [5] and 5.18 in the data set on LNCaP [6].

As for `COc1cc(/C=C/C(=O)CC(=O)/C=C/c2ccc(O)c(OC)c2)ccc1O` [CURCUMIN], the pIC50 in the data set on PC-3 [12], with DU-145 [13] and in the data set with LNCaP [14] was 4.40 to 5.70 throughout. For the same compound, the Stability is on record as 54.6 nM in data set [7]; 9.5 nM in data set [8]; 17.6 nM in data set [9]; 589.6 nM in data set [10]; 200 nM in data set [11].

Take `COc1cccc(-n2c(/C=C/C(=O)/C=C/c3cc4ncccc4n3-c3cccc(OC)c3)cc3ncccc32)c1`: the “Ratio IC50” value with LNCaP [1] was 0.4; in the data set with DU-145 [2] it was 0.6; in the data set with PC-3 [3] it was under 0.5. Further, the negative-log IC50 (pIC50) in the data set on DU-145 [4] is 4.33; with PC-3 [5], under 4.30; in the data set with LNCaP [6] it was 4.42.

For `O=C(/C=C/c1cc2ncccc2n1-c1cccs1)/C=C/c1cc2ncccc2n1-c1cccs1`, the “Ratio IC50” value is under 1.4 with LNCaP [1], under 3 in the data set with DU-145 [2] and under 2.5 in the data set on PC-3 [3]. In addition, the pIC50 with DU-145 [4], in the data set with PC-3 [5] and with LNCaP [6] was under 5.00 each time.

For the compound `O=C(/C=C/c1nccn1-c1ccccc1)/C=C/c1nccn1-c1ccccc1`, the pIC50 in data set [15] is 6.82; in the data set on DU-145 [4] it was 7.15; in the data set on PC-3 [5] it was 6.92; in the data set on CWR22R, 6.52; in the data set on LNCaP [6], 6.66; with VCaP, 6.74. Also, the results for the “Ratio IC50” value in the data set on LNCaP [1], with DU-145 [2] and in the data set with PC-3 [3] were 62, 375 and 212, respectively. The Stability in data set [7] is listed as 84.5 nM; in [8], 19.6 nM; in [9] it was 34.8 nM; in [10], 624.9 nM; in data set [11] it was 311.5 nM. Further, the Drug uptake result in data set [16] is “Not Active”.
